Measurements from ChEMBL document CHEMBL5678814, “Novel Mps1 Kinase Inhibitors with Potent Antitumor Activity” (Mol Cancer Ther, 2016).
Active and inactive are the calls of the source. The rule behind the calls is not given here.

Legend:
LU387 = test: Antitumor activity against human LU387 cells xenografted female athymic NMRI mouse model assessed as reduction in tumor size at 20 mg/kg,iv administered twice daily intermittent for 1 days on/6 days off; assay type: functional, organism-based; conditions: time 7.0 day, in the assay text read “once daily” for “twice daily”
How it was run: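 LU387 patient-derived tumor fragments (4–5 mm) transplanted s.c. into the flank of nude mice. Treatment started at ~40 mm2. Paclitaxel i.v. at 20 mg/kg once weekly (1 on/6 off). Tumor area (longest diameter × perpendicular) measured by caliper two to three times weekly. T/C computed from end-of-study tumor areas; 8–10 mice/group.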

A2780cis [1] = test: Antitumor activity against human A2780cis cells implanted female athymic NMRI mouse model assessed as induction in KNL1 at Thr-875 phosphorylation at 24 mg/kg,iv administered once for 1 day by immunohistochemical staining; assay type: functional, organism-based
How it was run: (§1)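 A2780cis tumors (2×10^6 cells in 100% Matrigel, s.c.) in female NMRI nude mice. Paclitaxel i.v. once at 24 mg/kg on day 1, started at ~52–60 mm2 tumor area. Tumors harvested 36 h after first treatment. Paraffin sections stained with rabbit anti-pThr875 KNL1 or anti-CASC5 (total KNL1), both 1:400. Positive pixels above background scored in three fields per slide.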

A2780cis [2] = test: Antitumor activity against human A2780cis cells xenografted in female athymic NMRI mouse assessed as increase in necrosis at 24 mg/kg,iv administered once for 1 day and measured after 8 hrs by H&E staining
A2780cis [3] = test: Antitumor activity against human A2780cis cells xenografted in female athymic NMRI mouse assessed as increase in apoptosis at 24 mg/kg,iv administered once for 1 day and measured after 8 hrs by H&E staining
A2780cis [4] = test: Antitumor activity against human A2780cis cells implanted female athymic NMRI mouse model assessed as change in KNL1 total level at 24 mg/kg,iv administered for 1 day by immunohistochemical staining; assay type: functional, organism-based; how it was run: as §1
A2780cis [5] = test: Antitumor activity against human A2780cis cells xenografted in female athymic NMRI mouse assessed as induction in atypical mitoses at 24 mg/kg,iv administered once for 1 day and measured after 8 hrs by H&E staining
[6] = Tmax in male Wistar rat plasma at 0.5 mg/kg, po measured after 24 hrs by LC/-MS/MS analysis; assay type: ADME, organism-based
How it was run: (§2)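 Male Wistar rats given 0.5 mg/kg orally. Plasma collected from 8 min to 24 h, precipitated with ice-cold acetonitrile (1:5), and analysed by LC/MS-MS. Cmax and Tmax read directly from concentration–time profiles.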

SUM149PT = test: Synergistic antitumor activity against human SUM149 cells xenografted female athymic NMRI mouse model assessed as MTD at 1.5 mg/kg,po administered twice daily intermittent for 2 days on/5 days off measured after 48 days treatment in the presence of paclitaxel relative to control; conditions: time 48 day
[7] = Half life in male Wistar rat plasma at 0.5 mg/kg, iv measured after 24 hrs by LC/-MS/MS analysis; assay type: ADME, organism-based
[8] = Volume of distribution at steady state in male Wistar rat plasma at 0.5 mg/kg, iv measured after 24 hrs by LC/-MS/MS analysis; assay type: ADME, organism-based; conditions: read-out: Vdss
Caov-3 cell line = test: Antiproliferative activity against human Caov-3 cell line assessed as cell growth inhibition incubated for 96 hrs by crystal violet staining; conditions: Caov-3, 96 h
[9] = Oral bioavailability in male Wistar rat plasma at 0.5 mg/kg measured after 24 hrs by LC/-MS/MS analysis; assay type: ADME, organism-based
[10] = Half life in female CD1 mouse plasma at 1 mg/kg, iv measured after 24 hrs by LC/-MS/MS analysis; assay type: ADME, organism-based
How it was run: (§3)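 Female CD1 mice received a single iv bolus of 1.0 mg/kg in 50% PEG 400, 10% ethanol and 40% water. Plasma was sampled at 2, 5, 15, 30 and 45 min and at 1, 2, 4, 6, 8 and 24 h, precipitated with ice-cold acetonitrile (1:5), and supernatants were quantified by LC/MS-MS. Parameters were estimated from plasma concentration data, with AUC by the log-linear trapezoidal rule.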

[11] = Volume of distribution at steady state in female CD1 mouse plasma at 1 mg/kg, iv measured after 24 hrs by LC/-MS/MS analysis; assay type: ADME, organism-based; conditions: read-out: Vdss; how it was run: as §3
[12] = Cmax in female NMRI mouse plasma at 1 mg/kg, po measured after 24 hrs by LC/-MS/MS analysis
[13] = Antitumor activity against human A2780cis cells implanted female athymic NMRI mouse model assessed as reduction in KNL1 at Thr-875 phosphorylation at 4 mg/kg,po administered for 2 days by immunohistochemical staining relative to control; assay type: functional; set-up: scale not given: the % may be the effect or the level left; conditions: time 2 day
[14] = Toxicity in human A2780cis cells xenografted female athymic NMRI mouse model assessed as change in body weight at 5 mg/kg, po administered twice daily intermittent for 2 days on/5 days off; assay type: organism-based; conditions: in vivo, 168 h, time 7 day
How it was run: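 A2780cis cells (2×10^6 in 100% Matrigel) implanted s.c. in athymic mice. Treatment started at ~30 mm2. Oral dosing twice daily, 2 days on/5 days off, with PEG 400/ethanol/Solutol vehicle controls. Dose based on individual body weight. Body weight monitored two to three times weekly as toxicity measure; >20% loss deemed toxic.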

[15] = Cmax in male Wistar rat plasma at 0.5 mg/kg, po measured after 24 hrs by LC/-MS/MS analysis; assay type: ADME, organism-based; how it was run: as §2
LXF-289 cell line = test: Antiproliferative activity against human LXF-289 cell line assessed as cell growth inhibition incubated for 96 hrs by crystal violet staining; conditions: LXF-289, 96 h
[16] = Clearance in male Wistar rat blood at 0.5 mg/kg, iv measured after 24 hrs by LC/-MS/MS analysis; assay type: ADME, organism-based
[17] = system: KATO III stomach cancer cell line; test: Antiproliferative activity against human KATO III stomach cancer cell line assessed as cell growth inhibition incubated for 96 hrs by MTS assay; assay type: functional, cell-based
[18] = Tmax in female NMRI mouse plasma at 1 mg/kg, po measured after 24 hrs by LC/-MS/MS analysis
NCI-H1299 = test: Synergistic antitumor activity against human NCI-H1299 cells xenografted female athymic NMRI mouse model assessed as MTD at 3 mg/kg,po administered twice daily intermittent for 2 days on/5 days off in the presence of paclitaxel relative to control; assay type: functional; conditions: time 7 day
[19] = Oral bioavailability in female NMRI mouse plasma at 1 mg/kg measured after 24 hrs by LC/-MS/MS analysis
[20] = Synergistic toxicity in human NCI-H1299 cells xenografted female athymic NMRI mouse model assessed as body weight loss at 3 mg/kg,po administered twice daily intermittent for 2 days on/5 days off in the presence of paclitaxel relative to control; assay type: organism-based; conditions: in vivo, 168 h, time 7 day
How it was run: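 NCI-H1299 cells (3×10^6 in 100% Matrigel) implanted s.c. in the inguinal region of athymic mice. Treatment started on day 8 at ~30 mm2. Mps1 inhibitor given p.o. 3 mg/kg twice daily, 2 days on/5 off. Paclitaxel i.v. 20 mg/kg once weekly, given within 1 h of the inhibitor on the same day. Body weight tracked two to three times weekly; >20% loss deemed toxic.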

[21] = Clearance in female CD1 mouse blood at 1 mg/kg, iv measured after 24 hrs by LC/-MS/MS analysis; assay type: ADME, organism-based
How it was run: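 Single dose to female mice, i.v. as bolus (1.0 mg/kg) or oral (1 mg/kg), in 50% PEG 400/10% ethanol/40% water. Plasma sampled up to 24 h: 2 min–24 h after i.v., 8 min–24 h after p.o. Samples precipitated with ice-cold acetonitrile (1:5) and analysed by LC/MS-MS. AUC by log-linear trapezoidal rule; Cmax and Tmax read directly from the profiles.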

[22] = Antitumor activity against human A2780cis cells implanted female athymic NMRI mouse model assessed as reduction in KNL1 at Thr-875 phosphorylation at 2 mg/kg,po administered for 2 days by immunohistochemical staining relative to control; assay type: functional; set-up: scale not given: the % may be the effect or the level left; conditions: time 2 day
[23] = Antitumor activity against human A2780cis cells xenografted female athymic NMRI mouse model assessed as T/C ratio at 5 mg/kg, po administered twice daily intermittent for 2 days on/5 days off; assay type: functional; conditions: time 7 day

CC(=O)O[C@H]1C(=O)[C@@]2(C)[C@H]([C@H](OC(=O)c3ccccc3)[C@]3(O)C[C@H](OC(=O)[C@H](O)[C@@H](NC(=O)c4ccccc4)c4ccccc4)C(C)=C1C3(C)C)[C@]1(OC(C)=O)CO[C@@H]1C[C@@H]2O
Activity (LU387): Active
Activity (A2780cis [1]): Active
Activity (A2780cis [2]): Active
Activity (A2780cis [3]): Active
Activity (A2780cis [4]): Active
Activity (A2780cis [5]): Active

COc1ccc(Oc2cc(NCCC(F)(F)F)c3ncc(-c4ccc(C(=O)NC5CC5)c(C)c4)n3n2)c(F)c1F [BAY-1217389]
Tmax [6]: 1.5 h
MED (SUM149PT): 30%
half-life [7]: 7.8 h
Vd [8]: 2.2 L/kg
IC50 (Caov-3 cell line): 36 nM
bioavailability [9]: 73%
half-life [10]: 4.1 h
Vd [11]: 2.7 L/kg
Cmax [12]: 74 ng/mL
Activity [13]: 80%
Activity [14]: Non-Toxic
Cmax [15]: 177 ng/mL
IC50 (LXF-289 cell line): 3.3 nM
clearance [16]: 9 mL/min/kg
IC50 [17]: > 300 nM
Tmax [18]: 7 h
MED (NCI-H1299): 60%
bioavailability [19]: 37%
Activity [20]: > 10%
clearance [21]: 13.7 mL/min/kg
Activity [22]: 60%
T/C [23]: 0.53
